Only some compounds are listed: those with a hit (about 3.7% of all), similar ones and a draw of the others.
NPY-Y1 antag: antagonists of human neuropeptide Y receptor Y1. P25929. HEK293-CNG Y1 cells, membrane potential fluorescence; NPY at EC95, then isoproterenol. inhibition, % at 3.6 µM. 200,000 compounds, 1% hits;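 active = inhibition above the campaign mean inhibition of all tested compounds plus 3 SD, cut at about 20% in these data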;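 note: 0% = DMSO wells given NPY plus isoproterenol and 100% = isoproterenol alone without NPY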
Target sequence (P25929 whole entry, looked up): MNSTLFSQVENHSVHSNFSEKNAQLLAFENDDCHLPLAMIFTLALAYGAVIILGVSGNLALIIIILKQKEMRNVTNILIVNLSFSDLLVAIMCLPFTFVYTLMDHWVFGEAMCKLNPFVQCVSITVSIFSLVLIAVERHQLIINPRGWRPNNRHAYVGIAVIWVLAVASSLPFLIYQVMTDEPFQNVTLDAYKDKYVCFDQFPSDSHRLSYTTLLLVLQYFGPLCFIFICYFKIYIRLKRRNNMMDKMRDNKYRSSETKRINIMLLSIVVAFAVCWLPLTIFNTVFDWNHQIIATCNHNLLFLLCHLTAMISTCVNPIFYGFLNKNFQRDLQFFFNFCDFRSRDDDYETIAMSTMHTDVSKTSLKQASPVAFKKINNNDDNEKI
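Assay system: HEK293 cells with Y1 receptor plus CNG channel | Probe or stimulus: NPY (25 nM), isoproterenol (1 µM), Ro 20-1724 (25 µM) | Timing: Compound incubation 1 h at room temperature, readout 45 min post-stimulation | Measured by: Membrane-potential fluorescent dye readout | Benchmarks: High control isoproterenol alone, low control NPY with isoproterenol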
NPY-Y2 PAM-ag: potentiators or agonists of human neuropeptide Y receptor Y2; P49146; cells expressing NPY-Y2, potentiator/agonist read-out; activation, % at 3.6 µM; 220,000 compounds, 0.45% hits; in the data active = activation above about 27%;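 note: cells stimulated with NPY near EC25 plus isoproterenol at EC100; 0% = vehicle plus submaximal agonist and 100% = vehicle plus saturating agonist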
Furin inhibitor: blocks human furin protease activity. P09958. purified furin, fluorogenic substrate cleavage. inhibition, % at 20 µM or 30 µM. 220,000 compounds, 0.061% hits. AID 463115; in the data active = inhibition above about 25%
NPY1 pot ag: human NPY-Y1 potentiation or agonism, primary screen; activation, % at 3.6 µM; AID 1304; NPY-Y1 expressing cells, potentiator/agonist activation; 220,000 compounds, 0.37% hits; in the data active = activation above about 33%, passing the limit was not always enough;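 note: cells stimulated with NPY at EC10 then isoproterenol at EC100; 0% = low agonist plus stimulus and 100% = saturating agonist plus stimulus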
NPY-Y2 antag: blocks the human neuropeptide Y Y2 receptor | 140,000 compounds, 0.99% hits | inhibition, % at 2.7 µM | NPY-Y2 expressing cells, antagonist mode | P49146; in the data active = inhibition above about 17%;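 note: 0% = vehicle with agonist challenge and 100% = reference antagonist with challenge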
Cl transport mod: modulates chloride dependent transport by human KCC2; Q9H2X9; KCC2 cells, thallium flux FluoZin-2 fluorescence; B-score of Tl+ flux slope (higher = more flux/activation; lower = inhibition) at 10 µM; 190,000 compounds, 2.2% hits; AID 1456;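 active = thallium flux slope and its plate-corrected score both differing from the plate sample mean at a set confidence after two filtering rounds, in either direction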;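 note: slope of fluorescence scaled to starting intensity during 10 to 20 s after thallium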
NPY1 antag ctr: human NPY-Y1 antagonism in NPY-Y2 counter-screen. cell-based NPY-Y1 antagonism counterscreen. 710 compounds, 19% hits. inhibition, % at 3.6 µM. shares compounds with NPY-Y2 antag; in the data active = inhibition above about 20%;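 note: cells challenged with NPY then isoproterenol with cAMP sensed through a CNG channel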
NPY-Y2 ant conf: human NPY-Y2 antagonism, confirmation; shares compounds with NPY-Y2 antag; HEK293 NPY-Y2 CNG channel, membrane potential fluorescence; inhibition, % at 2.8 µM; 710 compounds, 32% hits;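 active = mean inhibition of triplicate wells above the hit cutoff set in the primary screen, cut at about 17% in these data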;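 note: 0% = DMSO with NPY challenge and 100% = BIIE0246 high control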
Active calls of the source: *.

`Oc1ccc(Cl)cc1C(C#Cc1ccccc1)N1CCOCC1` (configuration not stated) gave NPY-Y1 antag 4.8, NPY-Y2 PAM-ag -6.5, Furin inhibitor -12.0, NPY1 pot ag -0.3, NPY-Y2 antag 4.2 and Cl transport mod -0.824.
O=C(NC(c1ccccc1)c1ccccc1)C1(c2cccs2)CCOCC1 was read as NPY-Y1 antag 15.5, NPY-Y2 PAM-ag -3.4, Furin inhibitor -15.3, NPY1 pot ag 4.6, NPY-Y2 antag 17.6*, Cl transport mod -1.31, NPY1 antag ctr 6.1 and NPY-Y2 ant conf 4.9.
Screening Cc1ccc(OCC(=O)Nc2ccc([N+](=O)[O-])cc2)cc1 returned NPY-Y1 antag 2.2, NPY-Y2 PAM-ag 4.0, Furin inhibitor -28.7, NPY1 pot ag -32.7, NPY-Y2 antag 6.0 and Cl transport mod 0.205.
CC(C)(C)NC(=O)C(c1ccc(F)cc1)N(Cc1ccco1)C(=O)Cn1nnc(-c2cccs2)n1 (configuration not stated) was read as NPY-Y1 antag 5.5, NPY-Y2 PAM-ag -16.9, Furin inhibitor -6.5, NPY1 pot ag -54.4, NPY-Y2 antag 23.6*, Cl transport mod 0.241, NPY1 antag ctr 11.5 and NPY-Y2 ant conf 11.8.
For Nn1c(Cc2cccc3ccccc23)nnc1SCc1c(Cl)cccc1Cl the results were NPY-Y1 antag 1.5, NPY-Y2 PAM-ag -22.7, Furin inhibitor -15.4, NPY1 pot ag -29.0, NPY-Y2 antag 20.3*, Cl transport mod -2.99, NPY1 antag ctr 16.5 and NPY-Y2 ant conf 40.5*.
Screening Cn1nnnc1SCC(=O)Nc1ccc2c(c1)OCO2 returned NPY-Y1 antag -2.9, NPY-Y2 PAM-ag -11.1, Furin inhibitor -4.0, NPY1 pot ag -14.5 and Cl transport mod 0.421.
Screening CCOC(=O)N1CCN(C(=O)c2cnn3c(C(F)F)cc(-c4ccc(C)cc4)nc23)CC1 returned NPY-Y1 antag -1.6, NPY-Y2 PAM-ag -22.5, Furin inhibitor -19.3, NPY1 pot ag -23.8, NPY-Y2 antag 17.2*, Cl transport mod -0.535, NPY1 antag ctr 3.2 and NPY-Y2 ant conf 3.2.
O=C(COc1ccccc1[N+](=O)[O-])N/N=C/c1cccs1 was read as NPY-Y1 antag 0.4, NPY-Y2 PAM-ag 5.0, Furin inhibitor -17.0, NPY1 pot ag -22.0, NPY-Y2 antag 0.2 and Cl transport mod -0.49.
For Cc1ccc(Oc2c(CO)c(-c3ccccc3)nn2C)cc1 the results were NPY-Y1 antag -2.1, NPY-Y2 PAM-ag -1.6, Furin inhibitor -20.5, NPY1 pot ag -8.7 and Cl transport mod -1.26.
For CCOc1nc(SCCOc2ccccc2)nc(N(C)C)n1 the results were NPY-Y1 antag -0.2, NPY-Y2 PAM-ag -7.5, Furin inhibitor -6.3, NPY1 pot ag -19.7, NPY-Y2 antag 23.4*, Cl transport mod 0.0284, NPY1 antag ctr 10.3 and NPY-Y2 ant conf 12.8.
For COc1ccc(CNC(=O)C(NC(C)=O)C(=O)Nc2ccc(OC)cc2)cc1 (configuration not stated) the results were NPY-Y1 antag 5.1, NPY-Y2 PAM-ag 2.4, Furin inhibitor -16.1, NPY1 pot ag 16.3, NPY-Y2 antag 21.2*, Cl transport mod 1.44, NPY1 antag ctr -0.3 and NPY-Y2 ant conf -1.3.
`CN(C)S(=O)(=O)c1ccc2nc(NC(=O)c3cccnc3)sc2c1` gave NPY-Y1 antag -0.3, NPY-Y2 PAM-ag -13.4, Furin inhibitor -4.4, NPY1 pot ag -3.4, NPY-Y2 antag 2.5 and Cl transport mod -0.00641.
Screening CCOC(=O)c1c(/N=C/C2C(=O)CCCC2=O)sc(C)c1C returned NPY-Y1 antag 3.0, NPY-Y2 PAM-ag 15.8, Furin inhibitor 18.8, NPY1 pot ag -4.9, NPY-Y2 antag 6.3 and Cl transport mod -0.491.
`O=C(c1ccco1)N(CCCN1CCOCC1)c1nc(-c2ccc(F)cc2)cs1` gave NPY-Y1 antag 9.4, NPY-Y2 PAM-ag -15.5, Furin inhibitor -16.5, NPY1 pot ag -30.3, NPY-Y2 antag 19.0*, NPY1 antag ctr 15.7 and NPY-Y2 ant conf 12.9.
For COc1cc(/C=N/n2cnnc2)ccc1OCc1ccc(C)cc1 the results were NPY-Y1 antag 18.5, NPY-Y2 PAM-ag -19.8, Furin inhibitor -1.8, NPY1 pot ag -41.6, NPY-Y2 antag 39.7*, Cl transport mod 0.00564, NPY1 antag ctr 16.1 and NPY-Y2 ant conf 31.8*.
`O=S(=O)(c1cccc(NC(=S)Nc2ccc(Br)cc2Cl)c1)N1CCOCC1` gave NPY-Y1 antag 4.7, NPY-Y2 PAM-ag -18.8, Furin inhibitor -7.1, NPY1 pot ag -3.6, NPY-Y2 antag 0.2 and Cl transport mod 1.28.
For CCCc1nc(SCc2ccc(Cl)cc2Cl)n[nH]1 the results were NPY-Y1 antag 2.1, NPY-Y2 PAM-ag -3.7, Furin inhibitor -24.5, NPY1 pot ag -31.8, NPY-Y2 antag 18.0*, Cl transport mod -0.0654, NPY1 antag ctr 3.1 and NPY-Y2 ant conf 7.2.
Screening COc1ccc(/C=N/NC(=O)c2cccc(OC(F)(F)C(F)F)c2)cc1O returned NPY-Y1 antag -1.1, NPY-Y2 PAM-ag -11.7, Furin inhibitor -3.5, NPY1 pot ag -25.1, NPY-Y2 antag 17.2*, Cl transport mod -0.128, NPY1 antag ctr 3.1 and NPY-Y2 ant conf 2.2.
For COc1ccc(N2C(=O)/C(=C\c3ccco3)N=C2SCC(=O)N(C(C)C)C(C)C)cc1Cl the results were NPY-Y1 antag 5.5, NPY-Y2 PAM-ag -1.8, Furin inhibitor -18.8, NPY1 pot ag -11.5, NPY-Y2 antag 17.9*, Cl transport mod -0.896, NPY1 antag ctr 7.7 and NPY-Y2 ant conf 9.8.
N=c1c2c(ncn1Cc1ccco1)Oc1c(ccc3ccccc13)C2c1ccccc1 (configuration not stated) was read as NPY-Y1 antag 13.7, NPY-Y2 PAM-ag -6.7, Furin inhibitor -12.9, NPY1 pot ag -63.3, NPY-Y2 antag 19.0*, Cl transport mod -0.421, NPY1 antag ctr 14.1 and NPY-Y2 ant conf 12.2.
`COc1ccc(CN2CCN(c3ncccn3)CC2)c(OC)c1` gave NPY-Y1 antag 15.0, NPY-Y2 PAM-ag 1.0, Furin inhibitor -9.7, NPY1 pot ag 17.6, NPY-Y2 antag 18.3*, Cl transport mod 0.0663, NPY1 antag ctr 1.3 and NPY-Y2 ant conf -0.5.
`CCC(C)(C)n1nnnc1C(c1ccccc1)N1CCN(C2CCCC2)CC1` (configuration not stated) gave NPY-Y1 antag 8.2, NPY-Y2 PAM-ag 8.1, Furin inhibitor -22.5, NPY1 pot ag -19.3, NPY-Y2 antag 19.8*, Cl transport mod -1.12, NPY1 antag ctr 5.2 and NPY-Y2 ant conf 11.7.

Compound activity (PubChem BioAssay)
